Assay outcomes as filed in PubChem.
Shown are actives, neighbours in structure and some others; about 0.74% of the full set was active somewhere.
Calb biofilm kill – mixture kills Candida albicans biofilm cells; C. albicans biofilm persisters + clotrimazole, fluorescence viability; primary screen in compound mixtures of four per well; inhibition, % at 7.6 µM; hit rate 0.02% among 120,000; AID 1242;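 active = inhibition above 30.3% in the primary screen of four-compound pools, then above 30% when the compound was retested; inconclusive = passed the primary limit but could not be retested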;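 also: compounds exposed to preformed 24 h biofilms for 48 h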
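Test system: C. albicans biofilms. Buffer or medium: RPMI/MOPS medium, pH 7.0. Timing: 48 h compound exposure at 37 °C. Technique: Alamar Blue fluorescence. Evaluation: percent inhibition of biofilm viability.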
RGS4-Gao reg – modulates binding of RGS4 to human Galphao. binding response (% of control), % at 10 µM. Multiplexed bead flow cytometry; actives lie on both sides. AID 1415. hit rate 0.33% among 220,000. P09471; in the data active = binding response below about 49% or above about 150%; inactive = in between;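 also: fluorescent Galphao activated with aluminum fluoride binding bead-coupled RGS4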
Target sequence (P09471 whole entry, looked up): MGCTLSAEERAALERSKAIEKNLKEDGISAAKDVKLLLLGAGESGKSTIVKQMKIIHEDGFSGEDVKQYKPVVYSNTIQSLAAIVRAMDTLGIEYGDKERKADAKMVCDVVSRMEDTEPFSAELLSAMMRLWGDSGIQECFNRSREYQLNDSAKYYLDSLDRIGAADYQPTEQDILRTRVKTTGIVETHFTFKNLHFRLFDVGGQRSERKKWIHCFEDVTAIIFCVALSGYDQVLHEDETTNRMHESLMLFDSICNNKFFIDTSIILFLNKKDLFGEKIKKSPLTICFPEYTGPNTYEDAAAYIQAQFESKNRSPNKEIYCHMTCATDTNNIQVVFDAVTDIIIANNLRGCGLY
RGS7-Gao – regulators of human RGS7-Galphao interaction; hit rate 0.35% among 220,000; binding response (% of control), % at 10 µM; Multiplexed bead flow cytometry, RGS7-Galphao binding; actives lie on both sides; AID 1439; in the data active = binding response below about 49% or above about 150%; inconclusive = no clear call, values can overlap the other calls; inactive = in between;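 also: fluorescent Galphao held in activated GDP-AlF4 state binding bead-coupled RGS7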
RGS16-Gao – RGS16-Galphao interaction regulator (human) | O15492+P09471 | bead-based flow cytometry RGS16-Galphao binding, fluorescence; actives lie on both sides | binding response (% of control), % at 10 µM | hit rate 0.38% among 220,000 | AID 1441; call rule not given here;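 also: Galphao activated by GDP with aluminum fluoride before binding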
Target sequence (O15492 whole entry, looked up): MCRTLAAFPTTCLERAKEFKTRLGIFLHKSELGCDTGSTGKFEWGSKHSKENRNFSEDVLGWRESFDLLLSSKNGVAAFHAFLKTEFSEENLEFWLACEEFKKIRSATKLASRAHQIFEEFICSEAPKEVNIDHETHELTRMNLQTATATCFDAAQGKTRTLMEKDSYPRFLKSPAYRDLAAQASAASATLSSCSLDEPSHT
Target sequence (P09471 whole entry, looked up): as the sequence (P09471 whole entry, looked up) above
RGS8-Gao – regulators of human RGS8-Galphao interaction; P09471; multiplexed bead flow cytometry, RGS8-Galphao binding; actives lie on both sides; response (percent of control binding), % at 10 µM; hit rate 0.34% among 220,000; AID 1423; in the data active = response below about 60% or above about 140%; inactive = in between;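 also: Galphao activated as the GDP aluminium fluoride complex binding bead-coupled RGS8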
Of the large screens only hits and unclear results are named; the others gave an inactive call; ! = not confirmed by another sample; [ ] = another dose, or the depositor's remark.

CCN1/C(=C/c2ccc3cc(C)ccc3[n+]2CC)Sc2ccccc21	RGS4-Gao reg 169[activator], RGS7-Gao 225[activator]
COc1cc(OC)c(-c2c3cc(O)c(=O)cc-3oc3cc(O)c(O)cc23)cc1OC	RGS4-Gao reg 37, RGS7-Gao -3.2, RGS8-Gao 32
CN(C)S(=O)(=O)c1cccc(C(=O)OCC(=O)Nc2sccc2C#N)c1	RGS4-Gao reg -59, RGS7-Gao -17, RGS16-Gao -63, RGS8-Gao 21 (no result: Calb biofilm kill)
Cn1c(CNC(=O)OC(C)(C)C)nnc1SCC(=O)N1CCOCC1	RGS7-Gao inconclusive
COc1ccccc1C1(CCNC(C)c2cccs2)CCOC(C(C)C)C1 (stereo unspecified)	RGS7-Gao inconclusive
CN(Cc1ccccc1)C(=O)CSc1nnc(-c2ccco2)n1-c1ccccc1	none (no result: Calb biofilm kill)
CN(C)CCCNC(=O)c1cc(S(=O)(=O)N2CCOCC2)ccc1F	RGS4-Gao reg 166[activator], RGS8-Gao 142[activator] (no result: Calb biofilm kill)
C=CCNC(=O)/C(=C\C=C\c1ccccc1)NC(=O)c1ccc(OCCCC)cc1	RGS4-Gao reg 20, RGS7-Gao 13, RGS16-Gao 1.7, RGS8-Gao 12 (no result: Calb biofilm kill)
COc1ccc(-n2c(=O)c3ccccc3n(Cc3cccc(C)c3)c2=O)cc1OC	none
CCOc1ccc(N=C(NN)c2ccc3ccccc3n2)cc1	none
Cc1ccccc1NC(=O)C(C)n1c2ccccc2c2nc(=O)cc(C)n21 (stereo unspecified)	RGS7-Gao inconclusive
COC(=O)c1ccc(NC(=S)NC2CCc3ccccc32)cc1 (stereo unspecified)	none
COCCNC(=O)c1cc2nc3c(c(C(F)(F)F)n2n1)CCc1ccccc1-3	none
Cc1c2cc(O)c(=O)cc-2oc2cc(O)c(O)cc12	RGS4-Gao reg 25!, RGS7-Gao -4.9!, RGS8-Gao 31!
O=c1cc(-c2ccccc2Cl)oc2cc(O)cc(O)c12	none
Cc1sc(NC(=O)C2C3C=CC(C3)C2C(=O)O)c(C(N)=O)c1-c1ccc(C(C)C)cc1 (stereo unspecified)	none
Cc1cc(NC(=O)CSc2nc3ccsc3c(=O)n2NC(=O)c2ccccc2)no1	RGS4-Gao reg 19, RGS7-Gao 25, RGS16-Gao 23, RGS8-Gao 39
CN1CCc2nc3ccc(Cl)cc3c(-c3ccccc3Cl)c2C1	none
N#CC1=C(N)Oc2cc(Nc3ccccc3)ccc2C1c1ccncc1 (stereo unspecified)	none (no result: Calb biofilm kill)
CN(C)c1ccc(C2NCCS2)cc1 (stereo unspecified)	RGS4-Gao reg 15, RGS7-Gao 27, RGS16-Gao 21, RGS8-Gao 47 (no result: Calb biofilm kill)
NC(=O)Nc1ccc(F)cc1	none (no result: Calb biofilm kill)
COc1cccc(NC(=O)Nc2nnc(-c3ccccc3SCc3ccccc3)s2)c1	none (no result: Calb biofilm kill)
O=C(CCc1nc2ccccc2[nH]c1=O)N/N=C/c1ccccc1	none
CC(C)CCNC(=O)CN(C(=O)Cn1nnc(-c2ccccc2F)n1)c1cccc2c1CCCC2	RGS4-Gao reg 20, RGS7-Gao 12, RGS16-Gao 0.7, RGS8-Gao 12 (no result: Calb biofilm kill)
O=C(O)Cc1csc(NC(=O)c2ccco2)n1	none (no result: Calb biofilm kill)
Cc1ccc(S(=O)(=O)Oc2ccc(C3C4=C(CCCC4=O)N(CCC(=O)O)C4=C3C(=O)CCC4)cc2Cl)cc1	none
Cn1nnnc1SCC(=O)Nc1ccc2c(c1)OCO2	RGS7-Gao inconclusive
O=C1c2cccc3c([N+](=O)[O-])ccc(c23)C(=O)N1CCc1ccccn1	RGS7-Gao inconclusive
COc1ccccc1C1C(C(=O)NCc2ccccc2)=C(C)Nc2ncnn21 (stereo unspecified)	none (no result: Calb biofilm kill)
C=CCn1c(CNC(=O)c2ccccc2F)nnc1SCC(=O)NC(C)c1ccccc1 (stereo unspecified)	none
O=S1(=O)N=C(N=Nc2c(O)[nH]c3ccccc23)c2ccccc21	RGS4-Gao reg 12, RGS7-Gao 12, RGS16-Gao 4.8, RGS8-Gao 17
Cc1ccc(S(=O)(=O)Nc2nonc2C)cc1	RGS4-Gao reg 38, RGS7-Gao 31, RGS8-Gao 34 (no result: Calb biofilm kill)
COc1ccc(-c2cc(C(F)(F)F)nc(SCC(=O)NCc3cnn(C)c3C)n2)cc1OC	none
CCN(CC)c1ccc2cc(-c3nc(-c4ccc(OC)cc4)cs3)c(=O)oc2c1	RGS4-Gao reg 808[activator], RGS7-Gao active[activator], RGS16-Gao 923[activator], RGS8-Gao 177[activator]
CCN1/C(=C/c2ccc3cc(C)ccc3[n+]2CC)Sc2cc(C)c(C)cc21	Calb biofilm kill 32
Cc1ccc(C(=O)COC(=O)c2ccc3c(c2)C(=O)N(c2cccc4ncccc24)C3=O)cc1	RGS4-Gao reg 162[activator]
Cc1ccc(-c2nn(CC(=O)NCc3cc(-c4nn(C)c(=O)c5ccccc45)ccc3C)c(=O)c3ccccc23)cc1	RGS4-Gao reg active[activator], RGS7-Gao active[activator], RGS8-Gao 209[activator] (no result: Calb biofilm kill)
O=C(O)c1cc2nc3c(c(C(F)(F)F)n2n1)CCc1ccccc1-3	RGS4-Gao reg -12, RGS7-Gao 1.4, RGS16-Gao -6.0, RGS8-Gao 19 (no result: Calb biofilm kill)
Cc1ccc2c(c1)NC(=O)C(CC(=O)NCc1ccc(F)cc1)O2 (stereo unspecified)	none (no result: Calb biofilm kill)
Cc1c(NC(=O)C(C)N2CC(C)OC(C)C2)c(=O)n(-c2ccccc2)n1C (stereo unspecified)	none (no result: Calb biofilm kill)
CC(C)c1ccc(CN(C)CC(O)c2ccccc2)cc1 (stereo unspecified)	none
O=C(COc1ccc(Cl)cc1Cl)N/N=C1\CCCc2ccccc21	RGS4-Gao reg 34, RGS7-Gao 27, RGS8-Gao 23 (no result: Calb biofilm kill)
CCn1c(COc2ccc(=O)n(-c3ccccc3)n2)nnc1SCc1cccc(OC)c1	RGS4-Gao reg -20, RGS7-Gao -3.1, RGS16-Gao -13, RGS8-Gao 13 (no result: Calb biofilm kill)
CNS(=O)(=O)c1ccc(C)cc1	none (no result: Calb biofilm kill)
COc1ccc(N(C)S(=O)(=O)c2cccc(C(=O)OCC(=O)Nc3sc4c(c3C#N)CCCCC4)c2)cc1	none
CCOC1CC(C)(C)NC(=S)N1 (stereo unspecified)	none
Cc1c(C(=O)Nc2cccc(N(C)S(C)(=O)=O)c2)cccc1[N+](=O)[O-]	none
N#CCCCCN1CCCC1	RGS7-Gao inconclusive
O=C(O)c1cc2nccc(-c3ccc(F)cc3)n2n1	none
Cc1ccc(-c2nnc(SCC(=O)N/N=C/c3ccc(C)s3)n2-c2ccc(C)cc2)cc1	none
Cc1ccc(Nc2nc(N)nc(CN3CCN(Cc4ccc5c(c4)OCO5)CC3)n2)cc1	none (no result: Calb biofilm kill)
CCCSc1nc(C)cc(C)c1C(N)=O	none (no result: Calb biofilm kill)
O=C(O)c1cc(S(=O)(=O)N2CCOCC2)ccc1N1CCCCC1	none
Cc1oc2ccc(OC(=O)c3cccs3)cc2c1C(=O)OC(C)C	none
Cc1ccc(C2(CCNC(C)c3cccs3)CCOC(C(C)C)C2)cc1 (stereo unspecified)	Calb biofilm kill 41, RGS7-Gao inconclusive
Cc1c(CNCC(C)c2ccccc2)c(C(=O)O)c(C)n1Cc1ccccc1 (stereo unspecified)	none
COC(=O)c1ccc([N+](=O)[O-])cc1N1C(=O)C2C3CCC(C3)C2C1=O (stereo unspecified)	none
